In brackets after ≈: the same amount, converted by molar mass. Activity calls are given as the source filed them. The rule behind the calls is not given here.
Tests used:
ScN2a [1] = experiment: Reduction of PrPSC accumulation in ScN2a cells; type: functional, cell-based; settings: Mus musculus
Method in brief: (§1)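 Scrapie-infected mouse neuroblastoma ScN2a cells, seeded at about 40 000 cells/well, were exposed to compound for 5 days at 37 °C; concentrations up to 25 µM, final DMSO ≤0.25%. Viability was read first with calcein-AM (ex/em 492/525 nm). The same wells were then lysed, Benzonase-treated, digested with proteinase K (1 h, 37 °C), PTA-precipitated and assayed for PrP 27-30 by direct ELISA (D18 antibody, AP/pNPP). Triplicate, three independent experiments.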

ScN2a [2] = experiment: Cytotoxicity against ScN2a cells; type: functional; settings: Mus musculus, read-out: LD50 (the source's name); method in brief: as §1
ScN2a [3] = experiment: Reduction of PrPSC accumulation in ScN2a cells upto 25 uM; type: functional, cell-based; settings: Mus musculus; method in brief: as §1
[4] = target: T1, Adenosine receptor A1 (Homo sapiens) (UniProt P30542); experiment: Inhibition of human adenosine A1 receptor at 5 uM relative to DPCPX
T1 sequence (whole entry): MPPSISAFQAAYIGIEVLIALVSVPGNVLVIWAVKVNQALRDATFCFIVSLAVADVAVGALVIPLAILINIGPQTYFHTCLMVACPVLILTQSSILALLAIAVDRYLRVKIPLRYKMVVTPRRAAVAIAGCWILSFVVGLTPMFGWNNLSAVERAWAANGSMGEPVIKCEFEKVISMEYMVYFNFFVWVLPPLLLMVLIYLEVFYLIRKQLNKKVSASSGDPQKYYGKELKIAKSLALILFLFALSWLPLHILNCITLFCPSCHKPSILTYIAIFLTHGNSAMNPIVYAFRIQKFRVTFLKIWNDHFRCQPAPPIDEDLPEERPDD
Method in brief: (§2)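 Human adenosine receptor subtypes hA1, hA2a and hA3 were tested with compound at 5 µM. Inhibition is expressed relative to a selective reference also used at 5 µM, taken as 100%: DPCPX for hA1, NECA for hA2a, IB-MECA for hA3.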

[5] = target: T2, Adenosine receptor A3 (Homo sapiens) (UniProt P0DMS8); experiment: Inhibition of human adenosine A3 receptor ar 5 uM realtive to IB-MECA; method in brief: as §2
T2 sequence (whole entry): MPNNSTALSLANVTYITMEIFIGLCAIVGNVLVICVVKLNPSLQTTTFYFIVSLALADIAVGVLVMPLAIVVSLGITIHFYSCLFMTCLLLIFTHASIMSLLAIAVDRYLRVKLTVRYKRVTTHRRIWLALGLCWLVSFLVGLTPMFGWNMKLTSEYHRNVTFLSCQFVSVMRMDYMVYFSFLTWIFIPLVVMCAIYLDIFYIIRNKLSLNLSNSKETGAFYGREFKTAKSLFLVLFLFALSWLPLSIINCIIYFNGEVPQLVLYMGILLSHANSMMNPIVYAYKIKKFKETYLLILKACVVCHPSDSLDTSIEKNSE

[6] = Solubility in phosphate buffer at pH 6.5 at 500 uM; type: physicochemical
Adenosine receptor A1 = target: T3, Adenosine receptor A1 (Homo sapiens, UniProt P30542); experiment: Inhibitory constant aganist human adenosine A1 receptor
T3 sequence (P30542 whole entry): T1 sequence (whole entry)

[7] = target: Adenosine receptor A2a (Homo sapiens) (UniProt P29274); experiment: Inhibition of human adenosine A2a receptor at 5 uM relative to NECA; method in brief: as §2
Sequence of Adenosine receptor A2a (Homo sapiens) (P29274 whole entry): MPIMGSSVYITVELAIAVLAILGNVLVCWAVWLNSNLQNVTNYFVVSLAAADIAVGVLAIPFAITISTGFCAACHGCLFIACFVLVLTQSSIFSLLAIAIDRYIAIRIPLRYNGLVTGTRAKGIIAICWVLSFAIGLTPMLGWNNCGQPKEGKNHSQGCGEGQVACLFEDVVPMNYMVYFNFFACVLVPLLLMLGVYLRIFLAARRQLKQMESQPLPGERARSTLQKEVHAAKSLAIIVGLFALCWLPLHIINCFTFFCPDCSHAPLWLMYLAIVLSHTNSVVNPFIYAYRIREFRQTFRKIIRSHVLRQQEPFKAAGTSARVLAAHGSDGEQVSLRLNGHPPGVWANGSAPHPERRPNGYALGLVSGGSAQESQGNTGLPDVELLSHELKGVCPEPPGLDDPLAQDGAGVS

Row | Compound | EC50 (ScN2a [1]) [µM] | CC50 (ScN2a [2]) [µM] | solubility at 500 µM [6] [µM] | further results
1 | CCN(CC)CCSc1nc(N)c(C#N)c(-c2cc(Cl)cc(Cl)c2)c1C#N | 2.2 | > 25 |  | 
2 | N#Cc1c(N)nc(SCCCN)c(C#N)c1-c1ccco1 |  | > 25 |  | Activity (ScN2a [3]): inactive
3 | N#Cc1c(N)nc(SCc2ncc[nH]2)c(C#N)c1-c1ccccc1 | > 25 |  |  | 
4 | CCN(CC)CCSc1nc(N)c(C#N)c(-c2ccccc2Cl)c1C#N | 5.5 | > 25 | > 400 | inhibition [4]: 95%; inhibition [5]: 77%; Ki (Adenosine receptor A1): 0.59 µM; inhibition [7]: 62%
5 | CCN(CC)CCSc1nc(N)c(C#N)c(-c2cccc(Cl)c2Cl)c1C#N | 4.5 | > 25 | 200 (≈ 84.1 µg/mL) | 
6 | CC(C)N(CCSc1nc(N)c(C#N)c(-c2ccco2)c1C#N)C(C)C | 13.4 | > 25 |  | 
7 | N#Cc1c(N)nc(SCCN2CCOCC2)c(C#N)c1-c1ccco1 |  | > 25 |  | Activity (ScN2a [3]): inactive
8 | CCN(CC)CCSc1nc(N)c(C#N)c(-c2cccc(Cl)c2)c1C#N | 5.3 | > 25 |  | 
9 | CN(C)CCSc1nc(N)c(C#N)c(-c2ccco2)c1C#N | 13.9 | > 25 |  | 
10 | N#Cc1c(N)nc(SCC(N)=O)c(C#N)c1-c1ccco1 |  | > 25 |  | Activity (ScN2a [3]): inactive
11 | CCN(CC)CCSc1nc(N)c(C#N)c(-c2ccc(Br)cc2)c1C#N | 6.1 | > 25 | 200 (≈ 86.1 µg/mL) | 
12 | N#Cc1c(N)nc(SCc2ccccc2)c(C#N)c1-c1cccs1 |  | > 25 |  | Activity (ScN2a [3]): inactive
13 | CCCCN(CCCC)CCSc1nc(N)c(C#N)c(-c2ccco2)c1C#N |  | > 25 |  | Activity (ScN2a [3]): inactive
14 | CNC(=O)[C@H]1O[C@@H](n2cnc3c(NCc4cccc(I)c4)ncnc32)[C@H](O)[C@@H]1O [IB-MECA] | > 25 |  |  | 
15 | N#Cc1c(N)nc(SCCN2CCCCC2)c(C#N)c1-c1ccco1 | 8.1 | > 25 | > 400 | 
16 | CN(C)CCCSc1nc(N)c(C#N)c(-c2ccco2)c1C#N | 10.2 | > 25 | > 400 | 
17 | N#Cc1c(N)nc(SCCCN2CCCCC2)c(C#N)c1-c1ccco1 | 6 | > 25 | > 400 | 
18 | CCN(CC)CCSc1nc(N)c(C#N)c(-c2ccc(Cl)cc2)c1C#N | 7.5 | > 25 | 200 (≈ 77.2 µg/mL) | 
19 | N#Cc1c(N)nc2sc(C(=O)c3ccccc3[N+](=O)[O-])c(N)c2c1-c1ccco1 | 10.9 | > 25 |  | 
20 | CCCn1c(=O)c2[nH]c(C3CCCC3)nc2n(CCC)c1=O [1,3-DIPROPYL-8-CYCLOPENTYLXANTHINE [DPCPX]] | > 25 |  |  | 
21 | CCN(CC)CCCC(C)Nc1c2ccc(Cl)cc2nc2ccc(OC)cc12 (stereo not drawn) [QUINACRINE] | 0.8 | 7.8 |  | 
22 | CCN(CC)CCSc1nc(N)c(C#N)c(-c2ccco2)c1C#N | 8.8 | > 25 | > 400 | 
23 | CN(C)CCCN1c2ccccc2Sc2ccc(Cl)cc21 [CHLORPROMAZINE] |  |  | > 400 | 
24 | N#Cc1c(N)nc(SCCN2CCCC2)c(C#N)c1-c1ccco1 | 10.6 | > 25 | 200 (≈ 67.9 µg/mL) | 
25 | CCN(CC)CCSc1nc(N)c(C#N)c(-c2ccc(Cl)c(Cl)c2)c1C#N | 7.2 | > 25 | 200 (≈ 84.1 µg/mL) | 
26 | N#Cc1c(N)nc(Sc2ccccc2N)c(C#N)c1-c1ccco1 | 80 | > 80 |  | 
27 | CN(Cc1cnc2nc(N)nc(N)c2n1)c1ccc(C(=O)N[C@@H](CCC(=O)O)C(=O)O)cc1 [METHOTREXATE] |  |  | > 400 | 
28 | CN(CCSc1nc(N)c(C#N)c(-c2ccco2)c1C#N)Cc1ccccc1 |  | > 25 |  | Activity (ScN2a [3]): inactive
29 | COc1ccc(-c2c(C#N)c(N)nc(SCc3ncc[nH]3)c2C#N)cc1 | > 25 |  |  | 
30 | CCN(CC)CCSc1nc(N)c(C#N)c(-c2cccc(Br)c2)c1C#N | 4.3 | > 25 |  | 
